In test [1] the target is T1, Proteasome subunit beta type-9 (Homo sapiens) (UniProt P28065).
T1 sequence (whole entry): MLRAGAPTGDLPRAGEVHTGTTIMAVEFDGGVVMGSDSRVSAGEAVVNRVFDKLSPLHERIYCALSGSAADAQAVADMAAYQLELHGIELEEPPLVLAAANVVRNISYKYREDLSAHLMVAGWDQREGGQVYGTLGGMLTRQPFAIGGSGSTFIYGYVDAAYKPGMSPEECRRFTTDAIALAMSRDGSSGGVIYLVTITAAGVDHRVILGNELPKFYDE
The test can be described thus: Binding affinity to LMP2/beta1i in human PC3 cells after 4 hrs using typhoon imaging by gel fluorescence assay. The note with it: PC-3. Type of test: cell-based. In a few lines: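 PC-3 cells were treated with probe or DMSO vehicle for 4 h, with an epoxomicin control. Cells were washed in HBSS and lysed on ice for 1 h in NP-40/Triton X-100 buffer with protease inhibitors. Equal protein was run on 12% SDS-PAGE after denaturing at 100°C, and gels were scanned for fluorescence (λex 635 nm, λem 665 nm).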

Test [2] concerns the target T1, Proteasome subunit beta type-9 (Homo sapiens). Put plainly: Binding affinity to LMP2/beta1i in human PC3 cells at 30 uM after 4 hrs by fluorescence microscopy analysis in presence of UK101-Lys-Cbz treated 1.5 hrs before compound treatment. The note with it: PC-3. Type of test: cell-based.
The target is the same in test [3]. The test can be described thus: Effect on LMP2/beta1i cellular distribution in human PC3 cells after 4 hrs by fluorescence microscopy analysis in presence of UK101 treated 1.5 hrs before compound treatment. Type of test: cell-based. Conditions: PC-3. In outline:
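PC-3 cells were grown on coverslips for 24–48 h, pretreated for 1.5 h with DMSO or 5 μM competitor, then given 15 μM probe for 4 h. Cells were washed, fixed in 4% paraformaldehyde, permeabilized with 0.2% Triton, and blocked. Where indicated, cells were stained with anti-LMP2 antibody, mounted with DAPI, and imaged by fluorescence microscopy, with intensity normalized to control.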

The target is the same in test [4]. The test can be described thus: Binding affinity to LMP2/beta1i in human PC3 cells at 30 uM after 4 hrs by gel-fluorescence assay in presence of UK101-Lys-Cbz treated 1.5 hrs before compound treatment. Type of test: cell-based. Conditions: PC-3. In a few lines: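 PC-3 cells were pretreated for 1.5 h with DMSO or 20 μM competitor, then incubated with 30 μM fluorescent probe for a further 4 h. Lysates were resolved by SDS-PAGE, and gels were imaged for in-gel fluorescence (λex 635 nm, λem 665 nm).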

Test [5] shares this target. Put plainly: Binding affinity to LMP2/beta1i in human PC3 cells at 30 uM after 4 hrs by gel-fluorescence assay in presence of UK101 treated 1.5 hrs before compound treatment. Type of test: cell-based. Conditions: PC-3. In a few lines:
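PC-3 cells were pretreated for 1.5 h with DMSO or 1 μM competitor, then given 30 μM fluorescent probe for a further 4 h. Cells were washed, lysed, resolved by SDS-PAGE, and gels were imaged for in-gel fluorescence (λex 635 nm, λem 665 nm).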

For test [6] the target is unchanged. Put plainly: Binding affinity to LMP2/beta1i in human PC3 cells at 15 uM after 4 hrs by fluorescence microscopy analysis in presence of UK101 treated 1.5 hrs before compound treatment. Conditions: PC-3.
The target of test [7] is T2, Proteasome subunit beta type-8 (Homo sapiens) (UniProt P28062).
T2 sequence (whole entry): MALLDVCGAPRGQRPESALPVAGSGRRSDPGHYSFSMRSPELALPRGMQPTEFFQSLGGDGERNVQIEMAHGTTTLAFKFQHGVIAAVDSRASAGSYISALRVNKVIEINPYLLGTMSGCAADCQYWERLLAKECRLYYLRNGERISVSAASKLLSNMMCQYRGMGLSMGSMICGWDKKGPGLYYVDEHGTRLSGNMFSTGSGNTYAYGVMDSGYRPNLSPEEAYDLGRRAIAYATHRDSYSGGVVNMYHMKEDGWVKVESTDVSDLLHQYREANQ
The test can be described thus: Binding affinity to LMP7/beta5i in human PC3 cells at 10 to 20 uM after 1.5 hrs by Western blotting. Type of test: cell-based. Conditions: PC-3. In a few lines:
(§1)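 EL4 or PC-3 cells were exposed for 1.5 h to compound, DMSO vehicle, or 1 μM epoxomicin as positive control. Cells were washed in HBSS, lysed on ice for 1 h in non-denaturing NP-40/Triton buffer, and equal protein was resolved on 12% SDS-PAGE and blotted to PVDF. Blots were probed with subunit-specific antibodies and read by ECL. An upward band shift versus DMSO was scored as covalent modification.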
A general note: In western blotting, separated proteins are transferred to a membrane and probed.

The target of test [8] is T3, Proteasome subunit beta type-9 (Mus musculus) (UniProt P28076).
T3 sequence (whole entry): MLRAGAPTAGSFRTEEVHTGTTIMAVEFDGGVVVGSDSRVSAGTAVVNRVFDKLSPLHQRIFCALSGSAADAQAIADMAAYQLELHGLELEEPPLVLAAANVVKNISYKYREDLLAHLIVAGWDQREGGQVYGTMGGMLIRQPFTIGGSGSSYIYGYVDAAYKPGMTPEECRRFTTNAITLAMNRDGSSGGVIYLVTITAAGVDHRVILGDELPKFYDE
The test can be described thus: Binding affinity to LMP2/beta1i in mouse EL4 cells at 10 uM after 1.5 hrs by Western blotting. Type of test: cell-based. In outline:
as §1

In test [9] the target is T3, Proteasome subunit beta type-9 (Mus musculus). The test can be described thus: Binding affinity to LMP2/beta1i in mouse EL4 cells at 1 uM after 1.5 hrs by Western blotting. It counts as cell-based. In a few lines:
as §1

Test [10] has as its target T4, Proteasome subunit beta type-5 (Mus musculus) (UniProt O55234).
T4 sequence (whole entry): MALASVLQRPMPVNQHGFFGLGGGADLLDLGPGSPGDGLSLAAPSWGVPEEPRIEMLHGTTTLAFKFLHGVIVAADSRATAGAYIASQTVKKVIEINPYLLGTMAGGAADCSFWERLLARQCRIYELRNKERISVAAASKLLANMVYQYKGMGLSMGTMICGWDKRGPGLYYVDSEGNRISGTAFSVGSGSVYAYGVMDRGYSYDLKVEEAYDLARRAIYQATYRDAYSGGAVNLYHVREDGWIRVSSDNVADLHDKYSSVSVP
The test can be described thus: Binding affinity to LMPX/[…] in mouse EL4 cells at 10 uM after 1.5 hrs by Western blotting. It counts as cell-based. In outline:
as §1

For test [11], the target named is T3, Proteasome subunit beta type-9 (Mus musculus). The test can be described thus: Binding affinity to LMP2/beta1i in mouse EL4 cells at 5 uM after 1.5 hrs by Western blotting. It counts as cell-based. In a few lines:
as §1

Test [12] deals with T5, Proteasome subunit beta type-6 (Homo sapiens) (UniProt P28072).
T5 sequence (whole entry): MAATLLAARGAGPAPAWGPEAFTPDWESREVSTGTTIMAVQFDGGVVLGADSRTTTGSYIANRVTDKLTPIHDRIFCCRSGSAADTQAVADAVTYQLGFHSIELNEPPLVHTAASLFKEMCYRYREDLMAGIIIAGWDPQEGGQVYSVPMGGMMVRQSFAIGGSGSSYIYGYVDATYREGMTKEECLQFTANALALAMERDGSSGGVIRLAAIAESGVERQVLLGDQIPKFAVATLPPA
Put plainly: Binding affinity to LMPY/beta1 in human PC3 cells at 10 to 20 uM after 1.5 hrs by Western blotting. The note with it: PC-3. Type of test: cell-based. In a few lines:
as §1

Test [13] concerns the target T6, Proteasome subunit beta type-8 (Mus musculus) (UniProt P28063).
T6 sequence (whole entry): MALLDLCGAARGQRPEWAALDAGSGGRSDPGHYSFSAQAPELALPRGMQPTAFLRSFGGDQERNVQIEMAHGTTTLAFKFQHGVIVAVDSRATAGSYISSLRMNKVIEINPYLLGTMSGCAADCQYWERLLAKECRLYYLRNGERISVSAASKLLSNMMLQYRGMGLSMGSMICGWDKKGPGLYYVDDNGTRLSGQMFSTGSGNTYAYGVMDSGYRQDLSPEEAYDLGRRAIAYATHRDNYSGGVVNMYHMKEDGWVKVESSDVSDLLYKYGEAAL
The test can be described thus: Binding affinity to LMP7/beta5i in mouse EL4 cells at 10 uM after 1.5 hrs by Western blotting. It counts as cell-based. In a few lines:
as §1

Test [14] addresses T1, Proteasome subunit beta type-9 (Homo sapiens). Put plainly: Binding affinity to LMP2/beta1i in human PC3 cells at 10 to 80 uM after 1.5 hrs by Western blotting. Type of test: cell-based. The note with it: PC-3. In a few lines: as §1
The target in test [15] is T7, Proteasome subunit beta type-6 (Mus musculus) (UniProt Q60692).
T7 sequence (whole entry): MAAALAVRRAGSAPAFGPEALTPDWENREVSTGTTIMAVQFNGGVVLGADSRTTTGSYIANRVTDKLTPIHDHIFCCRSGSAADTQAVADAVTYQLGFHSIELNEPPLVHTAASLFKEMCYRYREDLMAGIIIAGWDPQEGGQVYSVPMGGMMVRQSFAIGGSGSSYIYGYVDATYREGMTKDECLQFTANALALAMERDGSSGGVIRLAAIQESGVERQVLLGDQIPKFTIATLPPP
Put plainly: Binding affinity to LMPY/beta1 in mouse EL4 cells at 10 uM after 1.5 hrs by Western blotting. Type of test: cell-based. In outline:
as §1

Test [16] deals with T8, Proteasome Macropain subunit MB1 (Homo sapiens) (UniProt P28074).
T8 sequence (whole entry): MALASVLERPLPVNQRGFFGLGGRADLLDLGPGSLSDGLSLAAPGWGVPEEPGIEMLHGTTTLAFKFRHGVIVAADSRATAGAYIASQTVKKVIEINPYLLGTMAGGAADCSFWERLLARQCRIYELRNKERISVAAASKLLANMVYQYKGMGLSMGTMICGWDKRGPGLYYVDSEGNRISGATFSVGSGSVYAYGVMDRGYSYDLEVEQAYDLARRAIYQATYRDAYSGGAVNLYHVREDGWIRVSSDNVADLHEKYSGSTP
Put plainly: Binding affinity to LMPX/[…] in human PC3 cells at 10 to 20 uM after 1.5 hrs by Western blotting. Type of test: cell-based. Conditions: PC-3. In a few lines: as §1

Molecules are shown by their SMILES. The source made the active and inactive calls. No cut-off for these calls is given here.

On to `CCCCCCC(=O)N[C@@H](CCCCNC(=O)CCCCCNC(=O)COc1ccc(/C=C/c2ccc3n2[B-](F)(F)[N+]2=C(c4ccc[nH]4)C=CC2=C3)cc1)C(=O)N[C@@H](CC(C)C)C(=O)[C@@]1(CO[Si](C)(C)C(C)(C)C)CO1`, for which the outcome in test [1] was Active. The outcome in test [2], in test [3], in test [4], in [5] and in test [6] was inactive.
Take `CCCCCCC(=O)N[C@@H](CCCCNC(=O)OCc1ccccc1)C(=O)N[C@@H](CC(C)C)C(=O)[C@@]1(CO[Si](C)(C)C(C)(C)C)CO1`: the result in test [7], in test [9], in [10], in test [12], in [13] and in [15] was inactive. Besides, in test [16], the outcome was inactive. Further, the result in [8], in test [11] and in [14] was Active.

(Values after ChEMBL document CHEMBL1944571, “A bright approach to the immunoproteasome: development of LMP2/β1i-specific imaging probes” (Bioorg Med Chem, 2012).)
